# According to ChEMBL document CHEMBL5712888, “Pharmacological targeting of the Wdr5-MLL interaction in C/EBPα N-terminal leukemia” (Nat Chem Biol, 2015):
# Calls of active or inactive are those of the source. No cut-off for these calls is given here.
# Assays:
# [1] = test system: Hepatocyte; assay: Induction of myeloid differentiation in mouse primary fetal liver cells expressing C/EBP-alpha p30 assessed as upregulation of Lilrb3 mRNA expression at 20 uM after 3 to 6 days by qRT-PCR analysis; assay type: functional, cell-based; details: time 3-6 day
# Method in brief: (§1)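 Cebpap30/p30 cells in culture with 20 μM compound for the indicated periods. Total RNA (300 ng) reverse transcribed with oligo(dT); SYBR qPCR, quantified by 2−ddCt method; mean ± SD of triplicate experiments, t-test.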
# [2] = species: Homo sapiens; assay: Binding affinity against WDR5 S91K mutant (unknown origin) at 50 uM by differential scanning fluorimetry
# Method in brief: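 Thermal shift of purified recombinant S91K-mutant WDR5 measured by differential scanning fluorimetry, with test compound at 50 μM run alongside a DMSO vehicle control.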
# [3] = Toxicity in mouse bone marrow cells assessed as reduction in colony formation at 2.5 to 20 uM after 7 day by CFU assay; assay type: cell-based; details: bone marrow cell, 168 h, dose 2.5-20 µM
# [4] = molecular target: Cyclin-dependent kinase 4/cyclin D1 (Homo sapiens) (UniProt P11802+P24385); assay: Inhibition of CDK4/cycD1 (unknown origin) assessed as remaining activity at 1 uM relative to control; assay type: protein-complex assay
# [5] = test system: Hepatocyte; assay: Induction of myeloid differentiation in mouse primary fetal liver cells expressing C/EBP-alpha p30 assessed as upregulation of Lcn2 mRNA expression at 20 uM after 3 to 6 days by qRT-PCR analysis; assay type: functional, cell-based; details: time 3-6 day; method in brief: as §1
# [6] = molecular target: Kappa-type opioid receptor (Homo sapiens) (UniProt P41145); assay: Displacement of [3H]U69593 from human kappa receptor assessed as remaining activity at 1 uM after 60 mins by scintillation counting analysis relative to control
# Chain of Kappa-type opioid receptor (Homo sapiens) (P41145 whole entry): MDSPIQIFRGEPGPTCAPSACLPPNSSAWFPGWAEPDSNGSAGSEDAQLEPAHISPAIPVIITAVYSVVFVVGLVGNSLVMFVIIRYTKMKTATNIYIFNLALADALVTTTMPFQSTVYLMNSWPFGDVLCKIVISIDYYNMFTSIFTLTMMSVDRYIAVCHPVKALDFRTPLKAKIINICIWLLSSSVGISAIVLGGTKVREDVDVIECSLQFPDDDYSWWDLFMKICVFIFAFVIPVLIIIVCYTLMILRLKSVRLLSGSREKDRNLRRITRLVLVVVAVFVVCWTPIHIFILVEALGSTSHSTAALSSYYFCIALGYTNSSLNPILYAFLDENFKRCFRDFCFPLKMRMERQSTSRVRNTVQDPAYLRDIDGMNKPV
# [7] = molecular target: T1, Alpha-1A adrenergic receptor (Rattus norvegicus) (UniProt P43140); assay: Displacement of [3H]prazosin from rat […] brain alpha1 adrenergic receptor assessed as remaining activity at 1 uM after 60 mins by scintillation counting method relative to control; assay type: tissue-based
# T1 sequence (whole entry): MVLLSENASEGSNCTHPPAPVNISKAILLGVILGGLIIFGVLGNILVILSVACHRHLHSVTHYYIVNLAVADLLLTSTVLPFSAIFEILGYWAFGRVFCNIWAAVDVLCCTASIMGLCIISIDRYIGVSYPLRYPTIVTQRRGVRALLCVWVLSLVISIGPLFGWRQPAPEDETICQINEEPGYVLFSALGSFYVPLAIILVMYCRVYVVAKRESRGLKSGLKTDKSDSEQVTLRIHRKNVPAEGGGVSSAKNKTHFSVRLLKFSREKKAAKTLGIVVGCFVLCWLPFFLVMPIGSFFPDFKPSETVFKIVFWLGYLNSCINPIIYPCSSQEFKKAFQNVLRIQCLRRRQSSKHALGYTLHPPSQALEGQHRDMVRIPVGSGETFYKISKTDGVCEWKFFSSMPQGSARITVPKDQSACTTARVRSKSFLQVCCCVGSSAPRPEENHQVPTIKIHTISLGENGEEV
# [8] = test system: Hepatocyte; assay: Inhibition of colony formation in mouse primary fetal liver cells expressing C/EBP-alpha p30 at 5 to 20 uM after 7 day by colony formation assay; assay type: functional, cell-based; details: dose 5-20 µM
# Method in brief: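 Primary Cebpap30/p30 fetal liver cells, maintained in DMEM/10% FCS with SCF, IL-6 and IL-3, plated at 1×10^4 cells in complete methylcellulose (M3434) with compound at the indicated concentrations; colonies scored 7 days later and normalized to DMSO for each genotype; mean ± SD of triplicate experiments.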
# [9] = test system: Hepatocyte; assay: Induction of myeloid differentiation in mouse primary fetal liver cells expressing C/EBP-alpha p30 assessed as upregulation of Mac-1/Gr-1 double positive cells at 20 uM after 6 days by flow cytometry analysis; assay type: functional, cell-based; details: time 6.0 day
# Method in brief: (§2)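 Cebpap30/p30 cells left untreated or given 20 μM compound for 6 days. Fc receptors blocked with anti-CD16/CD32, then Mac-1 and Gr-1 staining by flow cytometry, with Mac-1/Gr-1 double-positive cells counted at the indicated time points. Cytospins stained with Kwik-Diff for microscopic morphology.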
# [10] = molecular target: CDK9/cyclin T1 (Homo sapiens) (UniProt O60563+P50750); assay: Inhibition of CDK9/CycT1 (unknown origin) assessed as remaining activity at 1 uM relative to control; assay type: protein-complex assay
# [11] = test system: Hepatocyte; assay: Induction of myeloid differentiation in mouse primary fetal liver cells expressing C/EBP-alpha p30 assessed as upregulation of Ccl9 mRNA expression at 20 uM after 3 to 6 days by qRT-PCR analysis; assay type: functional, cell-based; details: time 3-6 day; method in brief: as §1
# [12] = test system: Hepatocyte; assay: Induction of myeloid differentiation in mouse primary fetal liver cells expressing C/EBP-alpha p30 assessed as upregulation of C3ar1 mRNA expression at 20 uM after 3 to 6 days by qRT-PCR analysis; assay type: functional, cell-based; details: time 3-6 day; method in brief: as §1
# [13] = molecular target: Cyclin-dependent kinase 5/CDK5 activator 1 (Homo sapiens) (UniProt Q00535+Q15078); assay: Inhibition of CDK5/p35 (unknown origin) assessed as remaining activity at 1 uM relative to control; assay type: protein-complex assay
# Chain of Cyclin-dependent kinase 5/CDK5 activator 1 (Homo sapiens) (Q00535 whole entry): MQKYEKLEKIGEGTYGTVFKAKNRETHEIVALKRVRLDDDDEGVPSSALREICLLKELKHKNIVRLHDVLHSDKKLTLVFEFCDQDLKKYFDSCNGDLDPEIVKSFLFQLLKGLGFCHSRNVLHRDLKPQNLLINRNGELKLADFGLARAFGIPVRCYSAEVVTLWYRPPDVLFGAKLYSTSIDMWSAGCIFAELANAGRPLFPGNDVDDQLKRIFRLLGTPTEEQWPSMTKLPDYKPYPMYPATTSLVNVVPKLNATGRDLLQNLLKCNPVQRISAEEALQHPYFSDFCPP
# Chain of Cyclin-dependent kinase 5/CDK5 activator 1 (Homo sapiens) (Q15078 99-307 partner limits assumed): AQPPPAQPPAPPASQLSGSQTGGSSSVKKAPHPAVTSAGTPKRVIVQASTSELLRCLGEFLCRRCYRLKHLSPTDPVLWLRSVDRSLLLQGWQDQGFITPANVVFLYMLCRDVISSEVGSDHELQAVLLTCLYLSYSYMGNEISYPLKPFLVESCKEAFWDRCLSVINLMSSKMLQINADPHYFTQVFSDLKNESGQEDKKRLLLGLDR
# [14] = test system: Hepatocyte; assay: Induction of progenitor morphology loss in mouse primary fetal liver cells expressing C/EBP-alpha p30 at 20 uM after 6 days by Cytospin stainig based microscopic analysis; assay type: functional, cell-based; details: time 6.0 day; method in brief: as §2
# [15] = test system: Hepatocyte; assay: Induction of myeloid differentiation in mouse primary fetal liver cells expressing C/EBP-alpha p30 assessed as upregulation of Lyz2 mRNA expression at 20 uM after 3 to 6 days by qRT-PCR analysis; assay type: functional, cell-based; details: time 3-6 day; method in brief: as §1
# [16] = Antiproliferative activity against human acute myeloid leukemic cells harboring N-terminal CEBPA mutation assessed as vaibility at 5 uM after 72 hrs by cell titer glo luminescent cell viability assay relative to control; assay type: functional, Leukemia cell
# Method in brief: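 20,000 viable proliferating cells per well in triplicate, exposed to 5 μM compound or 0.05% DMSO for 72 h (3 days); CellTiter-Glo luminescence, normalized to DMSO for each patient sample; mean ± SD.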
# [17] = test system: Hepatocyte; assay: Antiproliferative activity against mouse primary fetal liver cells expressing C/EBP-alpha p30 assessed as reduction in cell viability after 72 hrs by cell TiterGlo luminescent cell viability assay; assay type: functional, cell-based
# [18] = test system: K562; assay: Antiproliferative activity against human K562 cells assessed as reduction in cell viability after 72 hrs by cell TiterGlo luminescent cell viability assay; assay type: functional, cell-based
Compound,Activity [1],Activity [2],Activity [3],Activity [4],Activity [5],Activity [6],Activity [7],inhibition [8],Activity [9],Activity [10],Activity [11],Activity [12],Activity [13],Activity [14],Activity [15],Activity [16],Activity [17],Activity [18]
CN1CCN(c2ccc(-c3cccc(CN4CCOCC4)c3)cc2NC(=O)c2c[nH]c(=O)cc2C(F)(F)F)CC1,Active,inactive,Non-Toxic,102%,Active,102%,99%,Active,Active,98%,Active,Active,102%,Active,Active,53%,,
O=C(Nc1cc(-c2cccc(CN3CCOCC3)c2)ccc1N1CCOCC1)c1c[nH]c(=O)cc1C(F)(F)F,,,,,,,,,,,,,,,,,inactive,inactive
